Columns and labels:
[1] = target: Human RPA (Homo sapiens, UniProt P27694); assay: EMSA of RPA binding to 5'-32P-labeled 34-base ssDNA; conditions: for inhibition of RPA DNA binding in vitro (in words): EMSA
Outline: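 Purified human RPA (25 nM) with 25 nM 5'-32P-labelled 34-base DNA in 20 µL reactions; test compound dissolved in DMSO. Bound and free DNA were resolved by electrophoretic mobility shift.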

[2] = test system: peripheral blood mononuclear cells (PBMCs); assay: Cytotoxicity in freshly isolated PBMCs; assay type: cell-based; conditions: freshly isolated non-cancerous cells, data not shown
[3] = test system: RPA foci / DNA-PKcs phosphorylation; assay: Etoposide-induced RPA foci and DNA-PKcs serine 2056 phosphorylation; assay type: cell-based; conditions: co-treatment with etoposide
[4] = test system: Xeroderma Pigmentosum Group A protein (XPA); assay: XPA DNA binding in an ELISA format; conditions: data not shown
[5] = test system: RPA in H460 cells; assay: Indirect immunofluorescence of RPA p34; assay type: cell-based; conditions: H460, 50 µM, 3 hours, versus vehicle
Outline: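 H460 cells on chamber slides got test compound or vehicle for 3 h. They were fixed in 4% paraformaldehyde (25 °C, 3 min) and permeabilised in 0.2% Triton X-100 (2 min, 4 °C), then blocked in 15% FBS for 1 h. Staining: anti-RPA p34 (1:500, 1 h), Alexa Fluor-594 anti-mouse (1:300, 1 h), then 300 nM DAPI. Imaged by fluorescence microscopy; staining quantified by image analysis.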

[6] = test system: H460 cells; assay: Combination index analysis with cisplatin or etoposide; assay type: cell-based; conditions: H460, 48 hours, all fractions of cells affected
Outline: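 H460 cells plated at 1 × 10⁴ cells/cm² for 24 h, then treated concurrently with increasing concentrations of cisplatin or etoposide plus test compound (DMSO stock) for 48 h. Adherent and non-adherent cells were collected and stained with annexin V-FITC/PI, then read by flow cytometry. The combination index was derived by Chou–Talalay analysis across fractions of cells affected.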

[7] = test system: H460 cells; assay: Cell cycle distribution; assay type: cell-based
Outline: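 H460 cells arrested with 0.8 µg/mL nocodazole for 12 h, washed, then given vehicle or 100 µM test compound for 4, 8 or 12 h; asynchronous cells treated 3 h. 10 µM BrdU added for final 2 h (released) or final hour (asynchronous). Fixed in 70% EtOH; PI 1 µg/mL with RNaseA; DNA denatured in 2 M HCl; anti-BrdU then AlexaFluor 488 secondary; FL2-A (PI) and FL1 (BrdU) flow read-out.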

[8] = test system: H460 NSCLC cell line; assay: Annexin V/PI flow cytometry cell viability; assay type: cell-based; conditions: H460, increasing concentrations, 48 hours

Chain of Human RPA (P27694 whole entry): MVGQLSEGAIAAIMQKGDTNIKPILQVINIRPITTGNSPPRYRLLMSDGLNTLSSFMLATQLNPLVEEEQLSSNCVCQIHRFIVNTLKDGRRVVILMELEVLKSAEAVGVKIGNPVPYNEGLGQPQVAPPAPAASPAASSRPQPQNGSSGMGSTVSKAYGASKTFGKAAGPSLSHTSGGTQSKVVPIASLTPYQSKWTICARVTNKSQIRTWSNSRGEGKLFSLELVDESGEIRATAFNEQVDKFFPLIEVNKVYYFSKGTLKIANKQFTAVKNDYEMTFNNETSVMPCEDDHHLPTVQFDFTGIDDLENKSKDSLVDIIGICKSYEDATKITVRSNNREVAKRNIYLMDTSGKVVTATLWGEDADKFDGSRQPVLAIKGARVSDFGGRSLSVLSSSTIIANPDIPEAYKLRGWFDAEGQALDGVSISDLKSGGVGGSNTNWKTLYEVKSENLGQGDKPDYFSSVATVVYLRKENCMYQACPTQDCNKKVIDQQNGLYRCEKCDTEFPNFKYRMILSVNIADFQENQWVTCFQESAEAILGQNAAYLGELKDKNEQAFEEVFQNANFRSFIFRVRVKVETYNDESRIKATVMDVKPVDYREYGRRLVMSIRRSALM
Chain of Human RPA (P15927 whole entry partner): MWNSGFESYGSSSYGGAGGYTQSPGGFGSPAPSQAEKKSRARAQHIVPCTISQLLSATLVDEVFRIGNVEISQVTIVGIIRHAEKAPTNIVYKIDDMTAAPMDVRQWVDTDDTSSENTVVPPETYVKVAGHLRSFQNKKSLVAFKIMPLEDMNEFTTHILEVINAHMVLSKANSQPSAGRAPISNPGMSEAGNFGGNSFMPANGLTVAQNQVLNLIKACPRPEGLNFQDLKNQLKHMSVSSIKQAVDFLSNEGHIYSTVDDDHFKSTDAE
Chain of Human RPA (P35244 whole entry partner): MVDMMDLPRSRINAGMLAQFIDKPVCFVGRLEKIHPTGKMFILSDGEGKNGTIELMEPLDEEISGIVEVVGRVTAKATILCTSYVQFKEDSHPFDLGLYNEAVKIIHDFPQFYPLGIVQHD

Row | SMILES | competition of RPA from pre-bound DNA ([1]; data not shown) | cytotoxic activity in PBMCs [2] | etoposide-induced RPA foci and DNA-PKcs phosphorylation on co-treatment [3] | effect on XPA binding [4] | intensity of RPA staining [5] | interaction with etoposide (combination index analysis) [6] | BrdU incorporation after release from nocodazole arrest ([7]; H460, 100 µM, 10 µM BrdU final 2 hours) | S-phase entry after release from nocodazole G2 arrest ([7]; H460, 100 µM, 12 hours post release) | BrdU incorporation in asynchronous cells ([7]; H460, 3 hours treatment, BrdU final hour) | cell cycle distribution ([7]; H460, 48 hours) | PI staining (membrane integrity) [8] | annexin V staining (apoptosis) [8] | inhibition of RPA DNA binding in vitro (in words) [1]
1 | CCOc1ccc2cc(C3CC(c4ccc(Br)cc4)=NN3C(=O)CCC(=O)O)c(Cl)nc2c1 (centres unmarked) [TDRL-505] | unable to compete RPA away from DNA | minimal cytotoxic activity | slight increase | no inhibitory activity was observed | decrease in the intensity of RPA staining | synergistic activity | no BrdU incorporation was observed | did not enter S-phase | small but distinct differences | increase in the proportion of cells in G1-phase | concentration dependent increase | Minimal annexin V staining | –
2 | CCN(CC)c1ccc(C2CC(c3ccc(Br)cc3)=NN2C(=O)CCC(=O)O)cc1 (centres unmarked) [TDRL-518] | – | – | – | – | – | – | – | – | – | – | – | – | no inhibition
3 | COc1ccc(-c2nn(-c3ccccc3)cc2C2CC(c3ccc(Br)cc3)=NN2C(=O)CCC(=O)O)cc1 (centres unmarked) [TDRL-523] | – | – | – | – | – | – | – | – | – | – | – | – | modest in vitro RPA inhibition

Reference: publication PMC2882864 (Cancer research, 2010)
